Read-outs that look alike come from different tables or passages of the source. Where only a bound is given, the exact number is not on record here.

We go through 14 compounds from paper PMC8717589 (ACS Omega, 2021).

Data set [1] concerns L. infantum MHOM/TN/80/IPT1 promastigotes. Kind of data set: L. infantum promastigotes viability assay. In kind it is cell-based, Leishmania infantum. The conditions noted are these: 72 h; for inhibition at 20 µM: read-out: Percentage of inhibition at 20 μM, L. infantum MHOM/TN/80/IPT1. A digest of the protocol: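 Late log/stationary promastigotes were seeded in RPMI-PY at 2.5 × 10^6/mL. They were treated 72 h at 26 °C with 1:2 or 2:3 dilutions from 20 to 0.31 μM, with DMSO vehicle control, in duplicate. MTS/PMS was added at 26 °C until formazan formed, then A492 was read. Growth inhibition is relative to DMSO. IC50 from a normalized-response nonlinear fit with unconstrained Hill slope. Mean and 95% CI, ≥3 independent experiments.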

Data set [2] is described as follows: Cytotoxicity assay. It counts as cell-based, human. The note with it: human, PMA-differentiated THP-1 cells (macrophage-like). A digest of the protocol: (§1)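 THP-1 (RPMI-1640, 10% FBS; 5 × 10^6 cells/mL) were PMA-differentiated (20 ng/mL, 48 h). DH82 (EMEM, 15% FBS; 2 × 10^5/well) were attached overnight. Both were exposed 72 h at 37 °C to 2, 10, 20, 80 and 200 μM, with DMSO control, in duplicate. Read-out was MTS/PMS A492, with % inhibition at 200 μM.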

Data set [3] concerns THP-1 cells. As to the kind of experiment: Cytotoxicity assay. In kind it is cell-based, human. The conditions noted are these: for THP-1 selectivity index (CC50/IC50): IC50 on L. infantum MHOM/TN/80/IPT1, CC50 72 h. A digest of the protocol: as §1
Data set [4] has as its system DH82 cells. Kind of data set: Cytotoxicity assay. The note with it: IC50 on L. infantum MHOM/TN/80/IPT1; CC50 72 h. In kind it is cell-based, canine. The method in brief:
as §1

The nature of data set [5]: Cytotoxicity assay. It counts as cell-based, canine. The conditions noted are these: dog, DH82 cells. The method in brief:
as §1

Setting [6] is: Leishmania infantum, read-out: L. infantum MHOM/TN/80/IPT1 IC50 (95% CI), promastigotes, 72 h, MTS.

`CCOC(=O)c1c(C(=O)OC)cn(CC(c2cn(C)c3cc(Br)ccc23)c2cn(C)c3cc(Br)ccc23)c1C` [1d]: in data set [1] (setting [6]), the IC50 was above 20 µM. For the same compound, the inhibition at 20 µM in data set [1] (Leishmania infantum) was determined as 11%.
As to `COC(=O)c1c(C)ncn1CC(c1c[nH]c2ccccc12)c1c[nH]c2ccccc12` [2a], the CC50 at 72 h turned out to be 37.9 µM in data set [2] and 35.3 µM in data set [5]. Also, in data set [3], the “THP-1 selectivity index (CC50/IC50)” value came to 3.8. The “DH82 selectivity index (CC50/IC50)” value in data set [4] was determined as 3.5. Further, in data set [1] (setting [6]), the IC50 came out at 10 µM.
For `COC(=O)c1c(C)ncn1CC(c1c[nH]c2ccc(C)cc12)c1c[nH]c2ccc(C)cc12` [2b], in that order: 26.9 µM, 24.8 µM, 3.5, 3.2 and 7.7 µM.
With `Cc1cn(CC(c2cn(C)c3ccccc23)c2cn(C)c3ccccc23)nn1` [3b], the CC50 at 72 h in data set [2] was above 200 µM; in data set [5], 31.9 µM. Also, the inhibition at 200 µM in data set [3] (Homo sapiens, THP-1, 72 h, read-out: Percentage of inhibition at 200 μM, THP-1) was 33%. In data set [3], the “THP-1 selectivity index (CC50/IC50)” value is given as above 25. In addition, the “DH82 selectivity index (CC50/IC50)” value in data set [4] was 3.9. Also, the IC50 is below 8 µM in data set [1] (setting [6]) and 8.1 µM in data set [1] (read-out: L. infantum MHOM/TN/80/IPT1 IC50 (95% CI), promastigotes, MTS).
Consider `c1ccc2c(Cc3c[nH]c4ccccc34)c[nH]c2c1` [DIM, 3,3′-diindolylmethane, reference compound], for which the IC50 in data set [1] (setting [6]) was above 20 µM. The inhibition at 20 µM in data set [1] (Leishmania infantum) stood at 10%.
For `CCOC(=O)c1c(C)ncn1CC(c1cn(C)c2ccc([N+](=O)[O-])cc12)c1cn(C)c2ccc([N+](=O)[O-])cc12` [2f], the CC50 at 72 h was 35.1 µM in data set [2] and above 200 µM in data set [5]. Further, the “THP-1 selectivity index (CC50/IC50)” value in data set [3] was found to be 7.2. Moreover, the “DH82 selectivity index (CC50/IC50)” value in data set [4] is listed as above 41. Further, the IC50 in data set [1] (setting [6]) is 4.9 µM.
As for `COC(=O)c1c(C)ncn1CC(c1c[nH]c2cc(Br)ccc12)c1c[nH]c2cc(Br)ccc12` [2d], the CC50 at 72 h in data set [2] is 15.4 µM; in data set [5] it was 18.9 µM. In addition, the “THP-1 selectivity index (CC50/IC50)” value in data set [3] turned out to be 1.8. The “DH82 selectivity index (CC50/IC50)” value in data set [4] turned out to be 2.2. The IC50 in data set [1] (setting [6]) was found to be 8.5 µM.
For `CCCCCCCCCCCCCCCCOP(=O)([O-])OCC[N+](C)(C)C` [Milt, miltefosine, reference compound], in that order: 27.8 µM, 95.9 µM, 9.8, 33.6 and 2.9 µM.
For `CCc1ncn(CC(c2c[nH]c3ccc(C)cc23)c2c[nH]c3ccc(C)cc23)c1C(=O)OC` [2c], in that order: 38.6 µM, 23.5 µM, 3.8, 2.3 and 10 µM.
Taken in the same sequence, the figures for `C[C@@H]1[C@H](O)[C@@H](C)/C=C/C=C/C=C/C=C/C=C/C=C/C=C/[C@H](O[C@@H]2O[C@H](C)[C@@H](O)[C@H](N)[C@@H]2O)C[C@@H]2O[C@](O)(C[C@@H](O)C[C@@H](O)[C@H](O)CC[C@@H](O)C[C@@H](O)CC(=O)O[C@H]1C)C[C@H](O)[C@H]2C(=O)O` [Amph B, amphotericin B, reference compound] were 2.8 µM, above 200 µM, 45.8, above 3333 and 0.064 µM.
On to `COC(=O)c1c(C)ncn1CC(c1cn(C)c2ccccc12)c1cn(C)c2ccccc12` [2e], for which the 50% cytotoxic concentration (CC50) at 72 h in data set [2] amounted to 55.4 µM; in data set [5] it was 24.3 µM. The “THP-1 selectivity index (CC50/IC50)” value in data set [3] came out at 11.3. Also, the “DH82 selectivity index (CC50/IC50)” value in data set [4] is listed as 5.0. Also, the IC50 in data set [1] (setting [6]) was found to be 4.9 µM.
As for `CCOC(=O)c1cn(CC(c2cn(C)c3ccc(C)cc23)c2cn(C)c3ccc(C)cc23)c(C)c1C(=O)OC` [1c], the IC50 in data set [1] (setting [6]) was above 20 µM. In data set [1] (Leishmania infantum), the inhibition at 20 µM came out at 43%.
`Cc1cn(CC(c2c[nH]c3ccccc23)c2c[nH]c3ccccc23)nn1` [3a]: in data set [1] (setting [6]), the IC50 was above 20 µM. In addition, the inhibition at 20 µM in data set [1] (Leishmania infantum) was 22%.
Turning to `N=C(N)c1ccc(OCCCCCOc2ccc(C(=N)N)cc2)cc1` [Pent, pentamidine, reference compound], the CC50 at 72 h in data set [2] was 103 µM; in data set [5], 10.6 µM. In addition, the IC50 in data set [1] (setting [6]) came out at 2.6 µM.
